Source: ChEMBL document CHEMBL3576855, “Spongosine production by a Vibrio harveyi strain associated with the sponge Tectitethya crypta” (J Nat Prod, 2015)
Activity calls are given as the source filed them. No cut-off for these calls is given here.

What was measured:
RAW264.7 [1] = test: Cytotoxicity against mouse RAW264.7 cells assessed as cell viability after 48 hrs by MTT assay; format: cell-based; conditions: raw264.7, 48 h
RAW264.7 [2] = test: Antiinflammatory activity in mouse RAW264.7 cells assessed as inhibition of LPS-stimulated nitric oxide production up to 30 ug/ml after 24 hrs by Colorimetry based Griess assay; format: functional, cell-based
Summary of the method: (§1)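 RAW 264.7 murine macrophages were pretreated with the nucleosides for 1 h at 0.1, 0.3, 1.0, 3.0, 10 and 30 μg/mL, with n = 6 wells per concentration. LPS (3 μg/mL) was then added and cells incubated 24 h. Nitrite was measured with Griess stain and expressed as percent reduction versus the LPS control. Significance was tested by ANOVA with Dunnett's test.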

RAW264.7 [3] = test: Antiinflammatory activity in mouse RAW264.7 cells assessed as inhibition of LPS-stimulated nitric oxide production at 3 ug/ml after 24 hrs by Colorimetry based Griess assay; format: functional; conditions: RAW264.7, 24 h; summary of the method: as §1

Row | SMILES | Activity (RAW264.7 [1]) | inhibition (RAW264.7 [2]) | inhibition at 3 µg/mL (RAW264.7 [3]) [%]
1 | Cc1cn([C@@H]2O[C@H](CO)[C@@H](O)[C@@H]2O)c(=O)[nH]c1=O | Non-toxic | Active | 
2 | Nc1nc(O)c2ncn([C@H]3C[C@H](O)[C@@H](CO)O3)c2n1 |  | Active | 
3 | COc1nc(N)c2ncn([C@@H]3O[C@H](CO)[C@@H](O)[C@H]3O)c2n1 [BVT.115959] | Non-toxic |  | 60
4 | Nc1nc2c(ncn2[C@H]2C[C@H](O)[C@@H](CO)O2)c(=O)[nH]1 [DEOXYGUANOSINE] | Non-toxic |  | 
5 | Nc1nc2c(nc(O)n2[C@H]2C[C@H](O)[C@@H](CO)O2)c(=O)[nH]1 | Non-toxic |  | 
6 | COc1nc(N)c2[nH]cnc2n1 | Non-toxic |  | 
7 | Nc1nc2c([nH]c(=O)n2[C@H]2C[C@H](O)[C@@H](CO)O2)c(=O)[nH]1 |  | Active | 
8 | COc1nc(N)c2nc[nH]c2n1 |  | Active | 
9 | COc1nc(N)c2ncn([C@H]3C[C@H](O)[C@@H](CO)O3)c2n1 | Non-toxic | Active | 
